This is an account of results in ChEMBL document CHEMBL4513216, “Probing the Open Global Health Chemical Diversity Library for Multistage-Active Starting Points for Next-Generation Antimalarials” (ACS Infect Dis, 2020).

A short description of this series: Toxicity liver stage against HepG2, at 10uM. Set-up: test concentration 10 uM, cell line HepG2-A16-CD81EGFP. The series is classed as cell-based. Conditions: human, HepG2-A16-CD81EGFP cells; read-out: INHIBITION
In outline: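 Uninfected HepG2-A16-CD81EGFP cells, 3 × 10^3 per well, 1536-well, plated on prespotted compound at 10 μM final, parasite-free screening media added to match infected plates; puromycin 10 μM positive, DMSO 0.5% negative; run in parallel with 48 h PbLuc assay at 37 °C, 5% CO2; viability by CellTiter-Glo luminescence, normalized to controls.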
Regarding `Cn1ccnc1CN1CCOC[C@H]1c1nc(C(C)(C)C)co1`, the cytotoxicity at 10 µM is -4.13%.

With `CN(C)[C@@H]1CO[C@H](CNC(=O)CC(C)(C)C)[C@H]1O`, the cytotoxicity at 10 µM was -10.8%. Under `CC[C@H]1CN(C(=O)c2cccnc2)CC[C@H]1CC(=O)NCCOC` stands 5.26%; under `c1cc(-c2noc([C@@H]3Cc4nc[nH]c4CN3)n2)ccn1`, -0.873%; under `CC1CCN(c2ccc(NC(=O)CCn3cccn3)cc2)CC1`, -10.6%. The figure for `O=C(CCc1nc2ccccc2[nH]1)Nc1ccc2c(c1)OCC(=O)N2` is 17.9%; for `O=C(Nc1nnn[nH]1)c1cc(-c2ccc(Br)s2)n[nH]1` it is -2.71%; for `COc1ccc(C[C@H]2CN(C(=O)C3CC3)CC[C@H]2OC)cc1` it is 2.67%. Under `O=C1CC2(CCCCN2C(=O)c2cccs2)CN1CC1CC1` (configuration not stated) stands 2.67%. Regarding `CCN(C)C(=O)c1cc(-c2ccn(C(C)C)n2)n2ccccc12`, the cytotoxicity at 10 µM was -4.35%. Under `CN(C)CCN1CCc2ncc(CN(C)Cc3ccco3)n2CC1` stands -6.26%.

As for `CCS(=O)(=O)N1Cc2ncn(CC3CC3)c2C(COC)C1` (configuration not stated), the cytotoxicity at 10 µM stood at 8.83%. The figure for `COCC1CN(C(=O)c2ccccn2)Cc2nccn2C1` (configuration not stated) is 8.62%; for `Cc1cccc(COC2COC3(CCN(Cc4ccoc4)CC3)C2)n1` (configuration not stated) it is -0.211%. Consider `Cc1cccc(C(=O)N2CCn3cnc(COCC4CC4)c3C2)n1`, for which the cytotoxicity at 10 µM turned out to be 6.85%. As for `CC(C)NC(=O)C(C)NC(=O)N1CCN(c2ccc(Cl)cc2)CC1` (configuration not stated), the cytotoxicity at 10 µM is -3.6%. The figure for `CC(C)c1noc(C2CCN(C(=O)C3CCCO3)CC2)n1` (configuration not stated) is 8.35%; for `COc1ccc(OC)c(C(C)NS(=O)(=O)c2cnn(C)c2)c1` (configuration not stated) it is -3.35%; for `Cc1ccc2c(c1)c(C)cc(=O)n2CCC#N` it is 5.81%.

Turning to `O=C(c1cncs1)N1CCOCC(Cc2ccncn2)C1` (configuration not stated), the cytotoxicity at 10 µM came to 1.13%.

Turning to `Cc1cc(N2CCCC2c2cnccn2)ncn1` (configuration not stated), the cytotoxicity at 10 µM was found to be 2.44%. As for `Cc1ccc(CNC(=O)c2ccc(CNS(C)(=O)=O)o2)cc1F`, the cytotoxicity at 10 µM turned out to be 15.2%. Under `CC(C)(C)CNC(=O)c1ccc(C(=O)O)cn1` stands -4.01%; under `Cn1cc(CNc2nc3cc(Cl)ccc3n2C)cn1`, 16.8%.

On to `CC1CCC(N2CCC(NS(=O)(=O)CCCF)CC2)CC1` (configuration not stated), for which the cytotoxicity at 10 µM was 1.2%.

Take `O=C(C1CCCOC1)N1CCN(CC(F)(F)F)c2ccccc21` (configuration not stated): the cytotoxicity at 10 µM is 8.09%. The figure for `CCOC(=O)N(C)CC(=O)NCCc1coc(-c2ccc(C)cc2)n1` is -13.9%; for `COc1cccc(CNC2CCc3ccc(C)cc32)n1` (configuration not stated) it is 4.37%; for `O=C1CCN(C(=O)NCc2ccccc2Oc2ccccc2)CCN1` it is 6.03%. The figure for `Cc1cc(C)nc(NC2CCC(=O)N(C)C2)n1` (configuration not stated) is -4.83%. Under `CC(NC(=O)NCC(F)(F)F)c1nncn1C` (configuration not stated) stands -1.63%; under `CCOc1cc(Cl)ccc1CNC(=O)N1CCCC(CO)C1` (configuration not stated), 9.54%. With `Cc1cnn(CC2CCCCN2C(=O)CCCc2nc(C)no2)c1` (configuration not stated), the cytotoxicity at 10 µM was 1.46%. The figure for `O=C1NCCCCC1NS(=O)(=O)N1CCCCC1` (configuration not stated) is 1.48%; for `COCc1cccc(CNC(=O)CNc2ccccc2C(C)=O)c1` it is 0.529%. The figure for `CCc1noc(CC)c1CC(=O)N1CCC(C(=O)NC(C)C)CC1` is -10.9%; for `Cc1cccc(CN2CCN(C(=O)c3cccnc3O)CC2)c1` it is 1.73%; for `CSCC(C)(O)CNc1ccccn1` (configuration not stated) it is 8.26%. For `CN(CCc1nc2ccccc2c(=O)[nH]1)CCC(F)(F)F`, the cytotoxicity at 10 µM was -2.27%.

Consider `CC1CCCN(C(=O)c2csc(S(N)(=O)=O)c2)CC1` (configuration not stated), for which the cytotoxicity at 10 µM is 1.52%. Under `Cc1noc(C)c1CN1CCn2c(COC(C)C)nnc2C1` stands -113%; under `Cc1oncc1C(=O)N1CC[C@H]2C[C@H](c3ccncn3)O[C@@H]2C1`, -67.4%; under `CC(=O)N1CCC(n2nccc2-c2cnc(N(C)CCO)nc2)CC1`, 5.47%. `C[C@@H]1CN(C(=O)c2nc3sccn3c2-c2ncc[nH]2)C[C@H](C)O1`: the cytotoxicity at 10 µM was 3.85%. The figure for `O=C1CCC(CCC(=O)N2CCC2c2cccs2)=NN1` (configuration not stated) is 6.13%; for `CCC(C)N(Cc1sccc1C)C(=O)c1ccc2cccnc2n1` (configuration not stated) it is 2.05%; for `CC1=C(C(=O)N2CCOC(Cc3cccc(C(F)(F)F)c3)C2)OCCO1` (configuration not stated) it is 5.31%. For the compound `Cc1nn(C)c2nc(-c3ccccn3)nc(NCCC3CCCN3C)c12` (configuration not stated), the cytotoxicity at 10 µM amounted to 1.91%.

In the case of `CN(C)CC(=O)NC1CC(=O)N(CCc2ccccc2)C1` (configuration not stated), the cytotoxicity at 10 µM was -1.73%. As to `CCc1ccc2nc(C)cc(C(=O)NCc3csc(N(C)C)n3)c2c1`, the cytotoxicity at 10 µM came to 2.64%.

As to `O=C(NCCSc1ccccc1)[C@H]1CNC[C@H](C(=O)N2CCOCC2)C1`, the cytotoxicity at 10 µM was -1.97%. The figure for `N#Cc1c(N)nc2c(c1-c1c[nH]nc1C1CCCCC1)COCC2` is 6.75%; for `Cc1noc(C)c1CCCNC(=O)Nc1ccc2c(c1)CC(=O)N2` it is -16%. In the case of `COc1ccc(Cc2ncc3c(n2)CN(C(=O)C(C)(C)OC)C3)cc1`, the cytotoxicity at 10 µM was -1.24%. Under `CS(=O)(=O)CC(=O)N(CCN1CCOCC1)Cc1ccco1` stands 3.11%.

Consider `Cc1nc(O)cc(C2CCN(C(=O)c3ccsc3)CC2)n1`, for which the cytotoxicity at 10 µM is -4.97%. Under `O=C(O)Cc1nc2nccc(-c3ccc(F)cc3)n2n1` stands -1.53%; under `CCn1cc(CN2CCCN(C(=O)CCc3cccs3)CC2)cn1`, -6.99%; under `O=C(c1ccc2cc[nH]c2c1)N1CCC(Nc2cccnn2)CC1`, -5.06%. Under `Cc1cnn(CC2CCCCN2C(=O)c2c(C)noc2C)c1` (configuration not stated) stands -7.26%. The figure for `CC1CCCN(CCNC(=O)c2scnc2Cl)C1` (configuration not stated) is -6.06%. As for `COCCN1CCC(CNC(=O)C2(c3cccc(C)c3)CC2)C1` (configuration not stated), the cytotoxicity at 10 µM was -4.28%.

`CC1CN(Cc2ccc(C#N)cc2F)CCN1Cc1nccn1C` (configuration not stated): the cytotoxicity at 10 µM is -4.66%. The figure for `CC(=O)N(Cc1ncc(C)o1)C1CCN(Cc2nccn2C)C1` (configuration not stated) is 6.57%. The figure for `Cc1cnn(CC2CN(Cc3nnc(C4CC4)n3C)CCO2)c1` (configuration not stated) is -2.72%; for `O=C(N1CCCC(n2cncn2)C1)C1(c2cccc(F)c2)CCCC1` (configuration not stated) it is 3.39%; for `Cc1cc(C(=O)N2CCCC(n3cncn3)C2)no1` (configuration not stated) it is -9.98%. Under `COc1c(CNCc2ccc(N(C)C)nc2)c(C)nn1C` stands -12.3%; under `NC(=O)C1CCN(C(=O)NCc2cccnc2OC2CCCC2)C1` (configuration not stated), -7.12%. For the compound `NC(=O)COc1cccc(CN2CCc3cncnc3C2)c1`, the cytotoxicity at 10 µM is -12.9%. The figure for `Cn1ccnc1CN1CCCN(Cc2noc(C3CC3)n2)CC1` is -3.33%; for `CCOc1ccnc(N2CCN(C(=O)c3c(CC)noc3C)CC2)n1` it is -5.43%. Under `CNC(=O)CCNC(=O)c1cc(C)n(-c2cccc(OC)c2)c1C` stands -10.2%; under `CN(Cc1noc(C2CC2)n1)C1CCN(CCc2cnn(C)c2)C1` (configuration not stated), -0.222%; under `O=C(Cc1csc(-c2ccco2)n1)N1CCCC1Cn1cccn1` (configuration not stated), -11.2%. Under `CCN(Cc1nc2c(cnn2C)c(=O)[nH]1)c1cccc(C)c1` stands -7.09%. As to `COc1ncccc1CNCc1c(C)nn(C)c1N(C)C`, the cytotoxicity at 10 µM was -7.62%. Under `CN(CCc1ccccc1)Cc1nc2c(cnn2C)c(=O)[nH]1` stands -3.18%. With `Cc1ccc(N2CCCC(NCc3ccc(-n4ccnc4)cc3)C2)nn1` (configuration not stated), the cytotoxicity at 10 µM was -8.44%.

Consider `Cc1ccn2ncc(C(=O)N3CCCC(n4nc(C)nc4C)C3)c2n1` (configuration not stated), for which the cytotoxicity at 10 µM was -13.6%. The figure for `OCCN1CCN(Cc2coc(-c3ccc(Cl)cc3)n2)CC1` is -13.6%; for `CN1CCOC(CN(C(=O)Cc2ccccc2F)c2nccs2)C1` (configuration not stated) it is -11.7%. Turning to `CCC(CC)C(O)CNC(=O)Nc1cc(C)nn1C` (configuration not stated), the cytotoxicity at 10 µM was -11%.

Consider `Cc1nnc(N2CCO[C@H]3[C@@H](OCc4ccccn4)CC[C@@H]32)s1`, for which the cytotoxicity at 10 µM came to 12.2%. Under `CC(=O)N1CCc2cc(C(=O)O)c(-c3ccsc3)nc2CC1` stands 13.8%; under `O=C([C@H]1COC[C@H]2CN(CC3CCCC3)C[C@H]21)N1CCOCC1`, 20.5%. The figure for `Cc1cccc(CN2C[C@H](NS(C)(=O)=O)[C@@H]3OCCC[C@@H]32)n1` is -0.179%. The figure for `Cc1cnc(N2CCC3(CCC(C(=O)NC(C)C)C3)CC2)nc1` (configuration not stated) is -0.603%. As to `O=C(N[C@@H]1CN[C@@H]2CCCO[C@@H]21)c1cscn1`, the cytotoxicity at 10 µM was -8.69%. Under `O=C(N[C@@H]1CN(Cc2ccoc2)[C@@H]2CCCO[C@@H]21)C1CC1` stands 0.0515%; under `CN(C)C(=O)N1CCC2(CCCN(c3ncccn3)C2)C1` (configuration not stated), 4.82%. Under `O=C1N(CC2CC2)CCC12CCN(Cc1ccoc1)CC2` stands -0.302%. The figure for `Cn1cc(CN2C[C@@H]3CCCO[C@@H]3[C@H](NC(=O)CC3CC3)C2)cn1` is -0.00726%; for `O=C(O)c1c(NC2CCC2)ncc2c1CCN(C1CCOC1)C2` (configuration not stated) it is 11.4%; for `O=C(NCc1ccco1)[C@@]12CCO[C@@H]1CCN(CC1CCOCC1)C2` it is 6.06%. Regarding `c1ccc(CN2C[C@@H]3COC[C@]3(COCC3CCOCC3)C2)nc1`, the cytotoxicity at 10 µM is -0.326%.

As to `CC(C)Cn1c(=O)[nH]c2cn(-c3ccc(F)cc3)c(=O)n21`, the cytotoxicity at 10 µM came out at 8.2%.
